Legend:
Human coronavirus 229E = assay: Antiviral activity against Human coronavirus 229E infected in HEL cells assessed as reduction in virus-induced pathogenicity after 3 days by microscopic method; assay type: functional, organism-based; settings: 72 h
[1] = Cytotoxicity against HEL cells assessed as alteration in cell morphology after 3 days by microscopic method; assay type: cell-based; settings: human
How it was run: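 HEL cells were seeded at 5 x 10^3 cells/well and exposed to graded compound concentrations, up to 100 μM, in parallel with the antiviral assay. Cell morphology was examined by light microscopy. MCC is the minimum concentration causing a microscopically detectable alteration of normal cell morphology.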

Human alphaherpesvirus 1 [2] = assay: Antiviral activity against Herpes simplex virus 1 KOS infected in human HEL cells assessed as inhibition of virus-induced cytopathic effect after 3 days by microscopic method; assay type: functional, organism-based; settings: Human alphaherpesvirus 1, KOS, 72 h
Human alphaherpesvirus 2 = assay: Antiviral activity against Human herpesvirus 2 strain G infected in human HEL cells assessed as inhibition of virus-induced cytopathic effect after 3 days by microscopic method; assay type: functional, organism-based; settings: Human alphaherpesvirus 2, strain G, 72 h
Human alphaherpesvirus 1 [3] = assay: Antiviral activity against acyclovir-resistant TK-defecient Herpes simplex virus 1 KOS infected in human HEL cells assessed as inhibition of virus-induced cytopathic effect after 3 days by microscopic method; assay type: functional, organism-based; settings: Human alphaherpesvirus 1, KOS, 72 h
Vaccinia virus = assay: Antiviral activity against Vaccinia virus infected in human HEL cells assessed as inhibition of virus-induced cytopathic effect after 3 days by microscopic method; assay type: functional, organism-based; settings: Orthopoxvirus vaccinia, 72 h
Human adenovirus 2 = assay: Antiviral activity against Human adenovirus 2 infected in human HEL cells assessed as inhibition of virus-induced cytopathic effect after 3 days by microscopic method; assay type: functional, organism-based; settings: Human mastadenovirus C, 72 h
How it was run: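 HEL cells were infected with adenovirus 2 for 2 h. Residual virus was then removed and the cells were incubated with medium containing graded compound concentrations for 3 days at 37°C. Virus-induced cytopathogenicity was scored microscopically.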

[4] = Selectivity index, ratio of MCC for HEL cells to EC50 for Human coronavirus 229E infected in HEL cells; assay type: toxicity, cell-based; settings: read-out: Selectivity Index
How it was run: (§1)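 SI is MCC divided by EC50. […] MCC was measured in parallel on HEL cells seeded at 5 x 10^3 cells/well, as the lowest concentration causing microscopically visible alteration of cell morphology. The top concentration tested was 100 µM.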

[5] = Selectivity index, ratio of MCC for HEL cells to EC50 for Herpes simplex virus 1 KOS infected in HEL cells; assay type: toxicity, cell-based; settings: human, read-out: Selectivity Index; how it was run: as §1
[6] = Selectivity index, ratio of MCC for HEL cells to EC50 for Herpes simplex virus 2 strain G infected in HEL cells; assay type: toxicity, cell-based; settings: human, read-out: Selectivity Index; how it was run: as §1
[7] = Selectivity index, ratio of MCC for HEL cells to EC50 for acyclovir-resistant TK-defecient Herpes simplex virus 1 KOS infected in HEL cells; assay type: toxicity, cell-based; settings: human, read-out: Selectivity Index; how it was run: as §1
[8] = Selectivity index, ratio of MCC for HEL cells to EC50 for Vaccinia virus infected in HEL cells; assay type: toxicity, cell-based; settings: human, read-out: Selectivity Index; how it was run: as §1
[9] = Selectivity index, ratio of MCC for HEL cells to EC50 for Human adenovirus 2 infected in HEL cells; assay type: toxicity, cell-based; settings: read-out: Selectivity Index; how it was run: as §1

## CCOC(=O)C1(Cc2ccccc2)CN(c2ccccc2)Cc2nnn(CCc3cc4ccccc4[nH]3)c21 (stereo not given)
Human coronavirus 229E
  EC50: 9.45 µM
[1]
  MCC at 72 h: > 100 µM
Human alphaherpesvirus 1 [2]
  EC50: > 100 µM
Human alphaherpesvirus 2
  EC50: > 100 µM
Human alphaherpesvirus 1 [3]
  EC50: > 100 µM
Vaccinia virus
  EC50: > 100 µM
Human adenovirus 2
  EC50: > 100 µM
[4]
  selectivity ratio: > 8
[5]
  selectivity ratio: > 8
[6]
  selectivity ratio: > 8
[7]
  selectivity ratio: > 8
[8]
  selectivity ratio: > 8
[9]
  selectivity ratio: > 8

## COc1ccc(CCn2nnc3c2CCN(c2ccccc2)C3)cc1
Human coronavirus 229E
  EC50: > 100 µM
[1]
  MCC at 72 h: > 100 µM
Human alphaherpesvirus 1 [2]
  EC50: > 100 µM
Human alphaherpesvirus 2
  EC50: > 100 µM
Human alphaherpesvirus 1 [3]
  EC50: > 100 µM
Vaccinia virus
  EC50: > 100 µM
Human adenovirus 2
  EC50: > 100 µM
[4]
  selectivity ratio: > 8
[5]
  selectivity ratio: > 8
[6]
  selectivity ratio: > 8
[7]
  selectivity ratio: > 8
[8]
  selectivity ratio: > 8
[9]
  selectivity ratio: > 8

## CCCCCCCCn1nnc2c1C(Cc1ccccc1)(C(=O)OCC)CN(c1ccccc1)C2 (stereo not given)
Human coronavirus 229E
  EC50: > 100 µM
[1]
  MCC at 72 h: ≥ 20 µM
Human alphaherpesvirus 1 [2]
  EC50: > 100 µM
Human alphaherpesvirus 2
  EC50: > 100 µM
Human alphaherpesvirus 1 [3]
  EC50: > 100 µM
Vaccinia virus
  EC50: > 100 µM
Human adenovirus 2
  EC50: > 100 µM
[4]
  selectivity ratio: > 8
[5]
  selectivity ratio: > 8
[6]
  selectivity ratio: > 8
[7]
  selectivity ratio: > 8
[8]
  selectivity ratio: > 8
[9]
  selectivity ratio: > 8

## CCOC(=O)C1(Cc2ccccc2)CN(c2ccccc2)Cc2nnn(Cc3ccc(F)cc3)c21 (stereo not given)
Human coronavirus 229E
  EC50: 8.95 µM
[1]
  MCC at 72 h: ≥ 100 µM
Human alphaherpesvirus 1 [2]
  EC50: > 100 µM
Human alphaherpesvirus 2
  EC50: > 100 µM
Human alphaherpesvirus 1 [3]
  EC50: > 100 µM
Vaccinia virus
  EC50: > 100 µM
Human adenovirus 2
  EC50: > 100 µM
[4]
  selectivity ratio: > 8
[5]
  selectivity ratio: > 8
[6]
  selectivity ratio: > 8
[7]
  selectivity ratio: > 8
[8]
  selectivity ratio: > 8
[9]
  selectivity ratio: > 8

## CCOC(=O)C1(Cc2ccccc2)CN(c2ccccc2)Cc2nnn(CCc3ccccc3OC)c21 (stereo not given)
Human coronavirus 229E
  EC50: > 100 µM
[1]
  MCC at 72 h: ≥ 100 µM
Human alphaherpesvirus 1 [2]
  EC50: > 100 µM
Human alphaherpesvirus 2
  EC50: > 100 µM
Human alphaherpesvirus 1 [3]
  EC50: > 100 µM
Vaccinia virus
  EC50: > 100 µM
Human adenovirus 2
  EC50: > 100 µM
[4]
  selectivity ratio: > 8
[5]
  selectivity ratio: > 8
[6]
  selectivity ratio: > 8
[7]
  selectivity ratio: > 8
[8]
  selectivity ratio: > 8
[9]
  selectivity ratio: > 8

## CCOC(=O)C1(Cc2ccccc2)CN(c2ccccc2)Cc2nnn(Cc3ccco3)c21 (stereo not given)
Human coronavirus 229E
  EC50: > 100 µM
[1]
  MCC at 72 h: 100 µM
Human alphaherpesvirus 1 [2]
  EC50: > 100 µM
Human alphaherpesvirus 2
  EC50: > 100 µM
Human alphaherpesvirus 1 [3]
  EC50: > 100 µM
Vaccinia virus
  EC50: > 100 µM
Human adenovirus 2
  EC50: > 100 µM
[4]
  selectivity ratio: > 8
[5]
  selectivity ratio: > 8
[6]
  selectivity ratio: > 8
[7]
  selectivity ratio: > 8
[8]
  selectivity ratio: > 8
[9]
  selectivity ratio: > 8

## c1ccc(N2CCc3c(nnn3CC3CC3)C2)cc1
Human coronavirus 229E
  EC50: > 100 µM
[1]
  MCC at 72 h: > 100 µM
Human alphaherpesvirus 1 [2]
  EC50: > 100 µM
Human alphaherpesvirus 2
  EC50: > 100 µM
Human alphaherpesvirus 1 [3]
  EC50: > 100 µM
Vaccinia virus
  EC50: > 100 µM
Human adenovirus 2
  EC50: > 100 µM
[4]
  selectivity ratio: > 8
[5]
  selectivity ratio: > 8
[6]
  selectivity ratio: > 8
[7]
  selectivity ratio: > 8
[8]
  selectivity ratio: > 8
[9]
  selectivity ratio: > 8

## Nc1nc2c(ncn2COCCO)c(=O)[nH]1 [ACYCLOVIR]
[1]
  MCC at 72 h: > 250 µM
Vaccinia virus
  EC50: > 250 µM

## O=c1[nH]c(=O)n([C@H]2C[C@H](O)[C@@H](CO)O2)cc1/C=C/Br [BRIVUDINE]
[1]
  MCC at 72 h: > 250 µM
Vaccinia virus
  EC50: 3.8 µM

## Nc1ccn(C[C@@H](CO)OCP(=O)(O)O)c(=O)n1 [CIDOFOVIR]
[1]
  MCC at 72 h: > 250 µM
Human alphaherpesvirus 1 [2]
  EC50: 4.5 µM
Human alphaherpesvirus 2
  EC50: 3.4 µM
Human alphaherpesvirus 1 [3]
  EC50: 2.8 µM
Vaccinia virus
  EC50: 85 µM
Human adenovirus 2
  EC50: 22 µM

## Nc1nc2c(ncn2COC(CO)CO)c(=O)[nH]1 [GANCICLOVIR]
[1]
  MCC at 72 h: > 100 µM
Vaccinia virus
  EC50: > 100 µM

## Nc1ccn([C@H]2CC[C@@H](CO)O2)c(=O)n1 [ZALCITABINE]
[1]
  MCC at 72 h: > 250 µM
Human adenovirus 2
  EC50: 50 µM

Reference: ChEMBL document CHEMBL4265975, “Synthesis, biological evaluation and molecular modeling of a novel series of fused 1,2,3-triazoles as potential anti-coronavirus agents” (Bioorg Med Chem Lett, 2018)
